ChEMBL document CHEMBL1140872, “Discovery of a potent and selective inhibitor for human carbonyl reductase 1 from propionate scanning applied to the macrolide zearalenone” (Bioorg Med Chem, 2009)

How the values were obtained:
[1] = target: Serine/threonine-protein kinase pim-1 (Homo sapiens) (UniProt P11309); test: Binding affinity to human recombinant PIM1 expressed in Escherichia coli assessed as thermal shift by differential scanning fluorimetry
Outline: (§1)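 Thermal-shift (DSF) binding assay with purified recombinant catalytic domains or proteins carrying an N- or C-terminal His6 tag or GST fusion. Purity was >95% by SDS/PAGE and identity was confirmed by MS. Protein was at 2 µM final in 10 mM HEPES pH 7.5 and 150 mM NaCl. Tm shift is reported, with 2 °C as the threshold for binding.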

[2] = target: Serine/threonine-protein kinase pim-3 (Homo sapiens) (UniProt Q86V86); test: Binding affinity to human recombinant PIM3 expressed in Escherichia coli assessed as thermal shift by differential scanning fluorimetry; outline: as §1
[3] = species on record: Homo sapiens; test: Binding affinity to human recombinant DYRK1 expressed in Escherichia coli assessed as thermal shift by differential scanning fluorimetry; outline: as §1
[4] = target: Tyrosine-protein kinase Fes/Fps (Homo sapiens) (UniProt P07332); test: Binding affinity to human recombinant FES expressed in Escherichia coli assessed as thermal shift by differential scanning fluorimetry; outline: as §1
Tyrosine-protein kinase Fes/Fps (Homo sapiens), sequence (P07332 whole entry): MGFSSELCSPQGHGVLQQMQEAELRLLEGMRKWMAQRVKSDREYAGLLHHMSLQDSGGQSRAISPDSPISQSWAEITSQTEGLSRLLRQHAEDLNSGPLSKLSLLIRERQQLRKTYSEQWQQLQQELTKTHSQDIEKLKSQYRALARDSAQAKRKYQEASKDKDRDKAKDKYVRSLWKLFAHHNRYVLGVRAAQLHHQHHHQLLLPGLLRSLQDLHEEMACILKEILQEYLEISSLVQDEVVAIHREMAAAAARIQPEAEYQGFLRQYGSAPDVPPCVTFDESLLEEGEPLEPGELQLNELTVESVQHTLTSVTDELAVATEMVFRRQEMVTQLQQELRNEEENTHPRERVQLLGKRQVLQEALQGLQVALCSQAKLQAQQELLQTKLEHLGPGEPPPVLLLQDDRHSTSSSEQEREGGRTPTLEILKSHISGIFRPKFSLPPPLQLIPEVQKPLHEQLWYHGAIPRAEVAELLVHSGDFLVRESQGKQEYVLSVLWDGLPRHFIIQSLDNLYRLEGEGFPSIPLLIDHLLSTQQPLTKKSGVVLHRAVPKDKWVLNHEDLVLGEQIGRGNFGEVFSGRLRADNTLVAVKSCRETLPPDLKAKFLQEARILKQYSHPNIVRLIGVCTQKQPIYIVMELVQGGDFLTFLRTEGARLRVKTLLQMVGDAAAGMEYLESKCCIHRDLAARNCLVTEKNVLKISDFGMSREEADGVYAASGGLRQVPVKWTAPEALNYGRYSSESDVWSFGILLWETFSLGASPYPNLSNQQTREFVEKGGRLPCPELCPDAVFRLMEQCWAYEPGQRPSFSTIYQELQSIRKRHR

[5] = target: T1, Dual specificity mitogen-activated protein kinase kinase 6 (Homo sapiens) (UniProt P52564); test: Binding affinity to human recombinant MAP2K6 expressed in Escherichia coli assessed as thermal shift by differential scanning fluorimetry; outline: as §1
T1 sequence (whole entry): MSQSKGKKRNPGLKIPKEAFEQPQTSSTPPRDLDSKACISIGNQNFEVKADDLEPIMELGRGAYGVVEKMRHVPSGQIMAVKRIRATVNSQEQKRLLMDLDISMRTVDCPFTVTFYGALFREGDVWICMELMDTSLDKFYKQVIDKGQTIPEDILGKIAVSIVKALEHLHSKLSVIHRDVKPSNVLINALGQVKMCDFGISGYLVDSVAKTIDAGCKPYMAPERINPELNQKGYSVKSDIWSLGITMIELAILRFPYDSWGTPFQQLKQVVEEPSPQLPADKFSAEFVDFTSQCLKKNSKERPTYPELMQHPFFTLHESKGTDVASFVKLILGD

[6] = target: Casein kinase I isoform gamma-1 (Homo sapiens) (UniProt Q9HCP0); test: Binding affinity to human recombinant CSNK1G1 expressed in Escherichia coli assessed as thermal shift by differential scanning fluorimetry; outline: as §1
Casein kinase I isoform gamma-1 (Homo sapiens), sequence (Q9HCP0 whole entry, looked up, canonical isoform): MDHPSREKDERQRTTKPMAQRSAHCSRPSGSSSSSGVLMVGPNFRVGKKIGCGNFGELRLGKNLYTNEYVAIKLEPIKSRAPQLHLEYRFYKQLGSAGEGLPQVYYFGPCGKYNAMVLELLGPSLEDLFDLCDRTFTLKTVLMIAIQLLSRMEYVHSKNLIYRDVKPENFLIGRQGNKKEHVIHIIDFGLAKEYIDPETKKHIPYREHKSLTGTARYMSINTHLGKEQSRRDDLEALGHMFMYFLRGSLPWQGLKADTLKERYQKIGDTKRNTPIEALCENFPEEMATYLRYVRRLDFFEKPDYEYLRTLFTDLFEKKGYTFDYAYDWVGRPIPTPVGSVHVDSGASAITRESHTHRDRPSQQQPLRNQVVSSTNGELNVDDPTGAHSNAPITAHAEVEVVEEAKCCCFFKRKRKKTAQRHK

[7] = target: T2, Carbonyl reductase [NADPH] 1 (Homo sapiens) (UniProt P16152); test: Binding affinity to human recombinant carbonyl reductase 1 expressed in Escherichia coli assessed as thermal shift by differential scanning fluorimetry in absence of cofactor; outline: as §1
T2 sequence (whole entry): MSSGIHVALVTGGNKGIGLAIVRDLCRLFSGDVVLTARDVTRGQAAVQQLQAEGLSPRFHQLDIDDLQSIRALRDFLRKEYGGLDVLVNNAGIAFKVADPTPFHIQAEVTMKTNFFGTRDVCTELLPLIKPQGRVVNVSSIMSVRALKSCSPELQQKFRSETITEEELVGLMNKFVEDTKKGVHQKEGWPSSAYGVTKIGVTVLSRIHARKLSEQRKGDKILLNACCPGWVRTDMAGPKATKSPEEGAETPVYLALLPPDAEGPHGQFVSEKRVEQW

[8] = target: T2, Carbonyl reductase [NADPH] 1 (Homo sapiens); test: Binding affinity to human recombinant carbonyl reductase 1 expressed in Escherichia coli assessed as thermal shift by differential scanning fluorimetry in presence of NADPH; outline: as §1
[9] = target: T3, Carbonyl reductase [NADPH] 3 (Homo sapiens) (UniProt O75828); test: Binding affinity to human recombinant carbonyl reductase 3 expressed in Escherichia coli assessed as thermal shift by differential scanning fluorimetry in absence of cofactor; outline: as §1
T3 sequence (whole entry): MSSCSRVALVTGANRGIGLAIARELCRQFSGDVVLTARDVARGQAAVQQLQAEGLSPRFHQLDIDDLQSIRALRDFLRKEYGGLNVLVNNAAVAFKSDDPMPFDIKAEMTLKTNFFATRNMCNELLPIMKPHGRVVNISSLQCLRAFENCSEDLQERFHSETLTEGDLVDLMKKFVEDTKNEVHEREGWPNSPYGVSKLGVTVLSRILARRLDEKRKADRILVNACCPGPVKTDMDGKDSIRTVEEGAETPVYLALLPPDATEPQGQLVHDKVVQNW

Serine/threonine-protein kinase pim-1 (Homo sapiens), sequence (P11309 whole entry, looked up, the tested form may be a part): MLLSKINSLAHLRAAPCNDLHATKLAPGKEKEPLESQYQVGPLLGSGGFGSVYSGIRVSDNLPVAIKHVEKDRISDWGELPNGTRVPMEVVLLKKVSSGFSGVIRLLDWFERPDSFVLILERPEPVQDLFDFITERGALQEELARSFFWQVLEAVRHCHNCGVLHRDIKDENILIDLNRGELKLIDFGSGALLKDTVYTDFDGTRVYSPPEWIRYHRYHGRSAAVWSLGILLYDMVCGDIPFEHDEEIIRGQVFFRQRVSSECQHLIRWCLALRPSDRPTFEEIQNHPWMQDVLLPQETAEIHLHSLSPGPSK

COc1cc(O)c2c(c1)/C=C/CC[C@H](C)C(=O)CCC[C@H](C)OC2=O
Tm [1]: < 2 °C | Tm [2]: < 2 °C | Tm [3]: < 2 °C | Tm [4]: < 2 °C | Tm [5]: < 2 °C | Tm [6]: < 2 °C | Tm [7]: < 2 °C | Tm [8]: < 2 °C | Tm [9]: < 2 °C

COc1cc2c(c(OC)c1)C(=O)O[C@@H](C)CCCC(=O)[C@@H](C)CC/C=C/2
Tm [1]: < 2 °C | Tm [2]: < 2 °C | Tm [3]: < 2 °C | Tm [4]: < 2 °C | Tm [5]: < 2 °C | Tm [6]: < 2 °C | Tm [7]: < 2 °C | Tm [8]: < 2 °C | Tm [9]: < 2 °C

COc1cc2c(c(OC)c1)C(=O)O[C@@H](C)CCC[C@@H](O)[C@@H](C)CC/C=C/2
Tm [1]: < 2 °C | Tm [2]: < 2 °C | Tm [3]: < 2 °C | Tm [4]: < 2 °C | Tm [5]: < 2 °C | Tm [6]: < 2 °C | Tm [7]: < 2 °C | Tm [8]: < 2 °C | Tm [9]: < 2 °C

COC1=C2C[C@@H](C)C[C@H](OC)[C@H](O)[C@@H](C)/C=C(\C)[C@H](OC(N)=O)[C@@H](OC)/C=C\C=C(/C)C(=O)NC(=CC1=O)C2=O
Tm [1]: < 2 °C | Tm [2]: < 2 °C | Tm [3]: < 2 °C | Tm [4]: < 2 °C | Tm [5]: < 2 °C | Tm [6]: < 2 °C | Tm [7]: < 2 °C | Tm [8]: < 2 °C | Tm [9]: < 2 °C

C[C@H]1CCCC(=O)[C@@H](C)CC/C=C/c2cc(O)cc(O)c2C(=O)O1
Tm [1]: 2.2 °C | Tm [2]: < 2 °C | Tm [3]: < 2 °C | Tm [4]: < 2 °C | Tm [5]: < 2 °C | Tm [6]: < 2 °C | Tm [7]: < 2 °C | Tm [8]: < 2 °C | Tm [9]: < 2 °C

C[C@H]1CCCC(=O)CCC/C=C/c2cc(O)cc(O)c2C(=O)O1
Tm [1]: 3 °C | Tm [2]: < 2 °C | Tm [3]: < 2 °C | Tm [4]: < 2 °C | Tm [5]: < 2 °C | Tm [6]: < 2 °C | Tm [7]: < 2 °C | Tm [8]: < 2 °C | Tm [9]: < 2 °C

C[C@@H]1C[C@H]2O[C@@H]2/C=C\C=C\C(=O)Cc2c(Cl)c(O)cc(O)c2C(=O)O1 [RADICICOL]
Tm [1]: < 2 °C | Tm [2]: < 2 °C | Tm [3]: < 2 °C | Tm [4]: < 2 °C | Tm [5]: < 2 °C | Tm [6]: < 2 °C | Tm [7]: < 2 °C | Tm [8]: < 2 °C | Tm [9]: < 2 °C
